Drawing on ChEMBL document CHEMBL1147378, “Further lupane lactones from Kokoona ochracea” (1993), this text covers EC50 for four molecules.

The nature of assay [1]: Cytotoxicity against human multidrug-resistant KBV1 cells in presence of vinblastine after 72 hrs. The format is functional. The conditions noted are these: KB-V1, 72 h, read-out: ED50 (the source's name).
A short description of assay [2]: Cytotoxicity against human BC1 cells after 72 hrs. The conditions noted are these: BC1, 72 h, read-out: ED50 (the source's name). The format is functional. A digest of the protocol: (§1)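 Cells in media with penicillin, streptomycin, fungizone and NaHCO3, pH 7.1–7.2. Compounds dissolved in DMSO (0.5% v/v final) and tested in triplicate at four concentrations (0.16–20 μg/ml). Incubation 72 h at 37° under 5% CO2. Cells fixed in cold 50% TCA and stained with sulforhodamine B. Bound dye solubilized in 10 mM Tris base, OD read at 515 nm. ED50 taken from averaged % of DMSO-only controls.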

For the next assay, the system named is Lu1. Briefly: Cytotoxicity against human Lu1 cells after 72 hrs. The format is functional. The conditions noted are these: Lu1, 72 h, read-out: ED50 (the source's name). The essentials: as §1
Another assay relates to HT-1080. The assay can be described thus: Cytotoxicity against human HT1080 cells after 48 hrs. Particulars: HT-1080, 48 h, read-out: ED50 (the source's name). The format is functional. The essentials:
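HT-1080 cells exposed in triplicate to four concentrations (0.16–20 μg/ml) of compound from DMSO stock (0.5% v/v final). Incubation 48 h at 37° under 5% CO2. Read-out by cold 50% TCA fixation, sulforhodamine B staining and Tris-solubilized OD at 515 nm. ED50 derived from averaged % of DMSO-only controls.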

Assay [3] can be described thus: Cytotoxicity against human multidrug-resistant KBV1 cells in absence of vinblastine after 72 hrs. The format is functional. The conditions noted are these: KB-V1, 72 h, read-out: ED50 (the source's name). The essentials:
as §1

Assay [4] is described as follows: Cytotoxicity against human U373 cells after 96 hrs. The format is functional, U-373MG ATCC. The conditions noted are these: U373 MG, read-out: ED50 (the source's name). A digest of the protocol: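 U373 cells grown in medium without fungizone. Treated in triplicate with four concentrations (0.16–20 μg/ml), DMSO 0.5% v/v final. Incubation 96 h at 37° under 5% CO2. Sulforhodamine B protein stain after cold 50% TCA fixation, OD 515 nm. ED50 derived from averaged % of DMSO-only controls.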

The test system of the next assay is P388. Briefly: Cytotoxicity against mouse P388 cells after 48 hrs. The format is functional. The conditions noted are these: P388, 48 h, read-out: ED50 (the source's name). The essentials:
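Murine P-388 cells grown in medium without fungizone. Treated in triplicate at four concentrations (0.16–20 μg/ml), DMSO 0.5% v/v final. Incubation 48 h at 37° under 5% CO2. Fixed with 20% TCA, stained with sulforhodamine B, Tris-solubilized OD read at 515 nm. ED50 derived from averaged % of DMSO-only controls.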

The subject of another assay is LNCaP. The assay can be described thus: Cytotoxicity against human LNCAP cells after 72 hrs. The format is functional. The conditions noted are these: read-out: ED50 (the source's name). A digest of the protocol: as §1
The subject of a further assay is KB. Briefly: Cytotoxicity against human KB cells after 72 hrs. Particulars: read-out: ED50 (the source's name). The format is functional. A digest of the protocol:
as §1

A further assay deals with A-431. Briefly: Cytotoxicity against human A431 cells after 72 hrs. The conditions noted are these: A-431, 72 h, read-out: ED50 (the source's name). The format is functional. A digest of the protocol:
as §1

A further assay deals with Col2. Briefly: Cytotoxicity against human Col2 cells after 72 hrs. The format is functional. The conditions noted are these: Col2, 72 h, read-out: ED50 (the source's name). The essentials: as §1
For another assay, the system named is SK-MEL-2. Briefly: Cytotoxicity against human SK-MEL-2 cells after 72 hrs. The format is functional. Particulars: SK-MEL-2, 72 h, read-out: ED50 (the source's name). A digest of the protocol: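 MEL-2 cells kept in a closed container. Treated in triplicate at four concentrations (0.16–20 μg/ml), DMSO 0.5% v/v final. Incubation 72 h at 37° without CO2. Cells fixed with cold 50% TCA, stained with sulforhodamine B, dye solubilized in 10 mM Tris, OD 515 nm. ED50 derived from averaged % of DMSO-only controls.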

The next assay relates to ZR-75-1. Briefly: Cytotoxicity against human ZR-75-1 cells after 72 hrs. The format is functional. The conditions noted are these: ZR-75-1, 72 h, read-out: ED50 (the source's name). A digest of the protocol:
as §1

The structures appear in SMILES notation. Values after ≈ are worked out from the molar mass of the structure shown.

With `CC(=O)OC[C@]1(O)C(=O)O[C@@H]2C[C@]3(C)CC[C@]4(C)[C@@H](CC[C@@H]5[C@@]6(C)CCC(=O)C(C)(C)[C@@H]6CC[C@]54C)[C@@H]3[C@@H]21`, the EC50 is 11.7 µg/mL in [1]; greater than 20 µg/mL in assay [2]; greater than 20 µg/mL in the assay with Lu1; greater than 20 µg/mL in the assay with HT-1080; 14.6 µg/mL (≈ 27.6 µM) in [3]; greater than 20 µg/mL in assay [4]. Further, the EC50 is 4.6 µg/mL (≈ 8.7 µM) in the assay with P388; greater than 20 µg/mL in the assay with LNCaP; 16.7 µg/mL (≈ 31.6 µM) in the assay on KB; greater than 20 µg/mL in the assay with A-431; greater than 20 µg/mL with Col2; 20 µg/mL (≈ 37.8 µM) in the assay on SK-MEL-2. Moreover, the EC50 in the assay with ZR-75-1 was greater than 20 µg/mL.
Consider `CC(=O)OC[C@]1(OC(C)=O)C(=O)O[C@@H]2C[C@]3(C)CC[C@]4(C)[C@@H](CC[C@@H]5[C@@]6(C)CCC(=O)C(C)(C)[C@@H]6CC[C@]54C)[C@@H]3[C@@H]21`, for which the EC50 in [1] is 6.7 µg/mL; in assay [2], greater than 20 µg/mL; in the assay with Lu1, greater than 20 µg/mL; in the assay on HT-1080, greater than 20 µg/mL; in [3], 18.3 µg/mL (≈ 32.1 µM); in assay [4] it was greater than 20 µg/mL. Further, the EC50 is 4.8 µg/mL (≈ 8.41 µM) in the assay on P388; greater than 20 µg/mL with LNCaP; 16.8 µg/mL (≈ 29.4 µM) in the assay with KB; greater than 20 µg/mL in the assay with A-431; greater than 20 µg/mL in the assay on Col2; 6.2 µg/mL (≈ 10.9 µM) in the assay on SK-MEL-2. For the same molecule, the EC50 in the assay with ZR-75-1 stood at 11.5 µg/mL (≈ 20.1 µM).
On to `CC1(C)C(=O)CC[C@]2(C)[C@H]3CC[C@H]4[C@@H]5[C@H]6[C@@H](C[C@]5(C)CC[C@@]4(C)[C@]3(C)CC[C@@H]12)OC(=O)[C@@]6(O)CO` [OCHRACEOLIDE D], for which the EC50 in [1] is greater than 20 µg/mL; in assay [2], greater than 20 µg/mL; with Lu1, greater than 20 µg/mL; in the assay on HT-1080, 14.7 µg/mL (≈ 30.2 µM); in [3], greater than 20 µg/mL; in [4], 3.9 µg/mL (≈ 8.01 µM). Besides, the EC50 in the assay on P388 is greater than 5 µg/mL; in the assay with LNCaP, 15.5 µg/mL (≈ 31.8 µM); in the assay on KB it was greater than 20 µg/mL; with A-431 it was 9.5 µg/mL (≈ 19.5 µM); in the assay on Col2, greater than 20 µg/mL; in the assay with SK-MEL-2, greater than 20 µg/mL. Moreover, the EC50 in the assay on ZR-75-1 was greater than 20 µg/mL.
With `C=C1C(=O)O[C@@H]2C[C@]3(CO)CC[C@]4(C)[C@@H](CC[C@@H]5[C@@]6(C)CCC(=O)C(C)(C)[C@@H]6CC[C@]54C)[C@@H]3[C@H]12` [OCHRACEOLIDE E], the EC50 was greater than 20 µg/mL in assay [1]; greater than 20 µg/mL in assay [2]; greater than 20 µg/mL in the assay with Lu1; 12.2 µg/mL (≈ 26 µM) in the assay with HT-1080; greater than 20 µg/mL in assay [3]; 8.6 µg/mL (≈ 18.3 µM) in [4]. In addition, the EC50 with P388 is greater than 5 µg/mL; in the assay on LNCaP, greater than 20 µg/mL; in the assay with KB, greater than 20 µg/mL; in the assay with A-431 it was greater than 20 µg/mL; in the assay on Col2, greater than 20 µg/mL; with SK-MEL-2 it was 11.9 µg/mL (≈ 25.4 µM). Also, the EC50 with ZR-75-1 amounted to 18.8 µg/mL (≈ 40.1 µM).
